From ChEMBL document CHEMBL1154855 (Eur J Med Chem, 2010)
≈ marks a conversion by molar mass, not a printed value.

Experiments:
[1] = tested on: Human alphaherpesvirus 1; experiment: Antiviral activity against acyclovir-sensitive Herpes simplex virus 1 KOS infected in HEL cells assessed as protection from virus-induced cytopathogenicity after 2 to 3 days by MTT assay; format: functional, organism-based; conditions: Human alphaherpesvirus 1, KOS
[2] = tested on: HEL; experiment: (§1) Cytotoxicity against Herpes simplex virus 2 G infected HEL cells by trypan blue exclusion method; format: cell-based; conditions: human, hel
In short: (§2)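 Uninfected confluent cultures were run in parallel with the infected cultures. Medium was replaced by 1 ml maintenance medium with serial compound concentrations; cell controls received no compound. Cultures were incubated at 37 °C. After 2 and 7 days, compound was withdrawn and viability was determined by trypan blue exclusion.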

[3] = tested on: Human alphaherpesvirus 1; experiment: Antiviral activity against Herpes simplex virus 1 KOS infected in HEL cells assessed as protection from virus-induced cytopathogenicity after 2 to 3 days by MTT assay; format: functional, organism-based; conditions: Human alphaherpesvirus 1, KOS
[4] = tested on: Influenza A virus; experiment: Antiviral activity against Influenza A virus H1N1 infected in MDCK cells assessed as protection from virus-induced cytopathogenicity after 6 to 7 days by MTT assay; format: functional, organism-based
[5] = tested on: Vesicular stomatitis virus; experiment: Antiviral activity against VSV infected in human HeLa cells assessed as protection from virus-induced cytopathogenicity after 1 to 2 days by MTT assay; format: functional, organism-based
[6] = tested on: MDCK; experiment: Cytotoxicity against Influenza A virus subtype H1N1 infected MDCK cells by trypan blue exclusion method; format: cell-based, Canis lupus familiaris; conditions: dog
[7] = tested on: HeLa; experiment: Cytotoxicity against VSV infected human HeLa cells by trypan blue exclusion method; format: cell-based; conditions: hela; in short: as §2
[8] = tested on: Coxsackievirus B4; experiment: Antiviral activity against Human coxsackievirus B4 infected in african green monkey Vero cells assessed as protection from virus-induced cytopathogenicity after 2 days by MTT assay; format: functional, organism-based; conditions: Enterovirus B, 48 h
[9] = tested on: Proteus mirabilis; experiment: Antibacterial activity against Proteus mirabilis after 24 hrs by broth microdilution method; format: functional; conditions: Proteus mirabilis, 24 h; read-out: MIC
In short: (§3)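 Clinical isolates. Each dilution received 100 μl of 0.5 McFarland fresh culture. Solvent (DMSO), growth and standard controls were included. Tubes were incubated at 37 °C for 24 h. MIC is the highest dilution showing no turbidity. Tests were run in triplicate, with at least two repetitions.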

[10] = tested on: HEL; experiment: (§4) Cytotoxicity against Vaccinia virus infected HEL cells by trypan blue exclusion method; format: cell-based; conditions: human, hel; in short: as §2
[11] = tested on: HeLa; experiment: Cytotoxicity against Human coxsackievirus B4 infected human HeLa cells by trypan blue exclusion method; format: cell-based; conditions: hela; in short: as §2
[12] = Cytotoxicity against Feline coronavirus infected cat CRFK cells by trypan blue exclusion method; format: cell-based, Felis catus; in short: as §2
[13] = tested on: Human alphaherpesvirus 2; experiment: Antiviral activity against Herpes simplex virus 2 G infected in HEL cells assessed as protection from virus-induced cytopathogenicity after 2 to 3 days by MTT assay; format: functional, organism-based; conditions: Human alphaherpesvirus 2, strain G
[14] = tested on: Vero; experiment: Cytotoxicity against PIV 3 infected african green monkey Vero cells by trypan blue exclusion method; format: cell-based; conditions: chlorocebus sabaeus, vero; in short: as §2
[15] = tested on: Vero; experiment: Cytotoxicity against Human coxsackievirus B4 infected african green monkey Vero cells by trypan blue exclusion method; format: cell-based; conditions: chlorocebus sabaeus, vero; in short: as §2
[16] = tested on: Mammalian orthoreovirus 1; experiment: Antiviral activity against Reovirus 1 infected in african green monkey Vero cells assessed as protection from virus-induced cytopathogenicity after 6 to 7 days by MTT assay; format: functional, organism-based; conditions: Mammalian orthoreovirus 1, Vero
[17] = Cytotoxicity against HIV1 3B-infected human MT4 cells by MTT assay; format: cell-based; conditions: MT4 cells infected with HIV-1 3B
In short: (§5)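 MT-4 cells (3 × 10^4 per well) were cultured in microdilution trays with various concentrations of compound, then incubated 5 days at 37 °C, and viable cell number was read by MTT.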

[18] = tested on: Vesicular stomatitis virus; experiment: Antiviral activity against VSV infected in HEL cells assessed as protection from virus-induced cytopathogenicity after 1 to 2 days by MTT assay; format: functional, organism-based
[19] = tested on: MDCK; experiment: Cytotoxicity against Influenza A virus subtype H3N2 infected MDCK cells by trypan blue exclusion method; format: cell-based, Canis lupus familiaris; conditions: dog
[20] = tested on: HEL; experiment: (§6) Cytotoxicity against Herpes simplex virus 1 KOS infected HEL cells by trypan blue exclusion method; format: cell-based; conditions: human, hel; in short: as §2
[21] = tested on: Feline coronavirus; experiment: Antiviral activity against Feline coronavirus infected in cat CRFK cells assessed as protection from virus-induced cytopathogenicity by MTT assay; format: functional, organism-based; conditions: Alphacoronavirus 1, CRFK
[22] = tested on: Punta Toro virus; experiment: Antiviral activity against Punta Toro virus infected in african green monkey Vero cells assessed as protection from virus-induced cytopathogenicity by MTT assay; format: functional, organism-based
[23] = tested on: Human immunodeficiency virus 1; experiment: Antiviral activity against HIV1 3B-infected in human MT4 cells assessed as protection from virus-induced cytopathogenicity after 5 days by MTT assay; format: functional, organism-based; conditions: Human immunodeficiency virus 1, 3B, MT4, 120 h
In short: (§7)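 MT-4 cells at 3 × 10^4 per well were infected with HIV (IIIB or ROD) at 50% cell culture infective doses. Graded compound concentrations were added immediately after infection. Plates were incubated for 5 days at 37 °C and viable cells were counted by MTT.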

[24] = tested on: Vero; experiment: Cytotoxicity against Reovirus 1 infected african green monkey Vero cells by trypan blue exclusion method; format: cell-based; conditions: chlorocebus sabaeus, vero; in short: as §2
[25] = tested on: Human respirovirus 3; experiment: Antiviral activity against PIV 3 infected in african green monkey Vero cells assessed as protection from virus-induced cytopathogenicity after 6 to 7 days by MTT assay; format: functional, organism-based; conditions: Human respirovirus 3, Vero
[26] = tested on: MDCK; experiment: Cytotoxicity against Influenza B virus infected MDCK cells by trypan blue exclusion method; format: cell-based, Canis lupus familiaris; conditions: dog
[27] = Cytotoxicity against HIV2 ROD infected human MT4 cells by MTT assay; format: cell-based; conditions: MT4 cells infected with HIV-2 ROD; in short: as §5
[28] = tested on: HEL; experiment: Cytotoxicity against acyclovir-sensitive Herpes simplex virus 1 KOS infected HEL cells by trypan blue exclusion method; format: cell-based; conditions: human; in short: as §2
[29] = tested on: HeLa; experiment: Cytotoxicity against Respiratory syncytial virus infected human HeLa cells by trypan blue exclusion method; format: cell-based; conditions: hela; in short: as §2
[30] = tested on: Sindbis virus; experiment: Antiviral activity against Sindbis virus infected in african green monkey Vero cells assessed as protection from virus-induced cytopathogenicity after 2 to 3 days by MTT assay; format: functional, organism-based
[31] = tested on: HEL; experiment: (§8) Cytotoxicity against VSV infected HEL cells by trypan blue exclusion method; format: cell-based; conditions: human, hel; in short: as §2
[32] = tested on: Coxsackievirus B4; experiment: Antiviral activity against Human coxsackievirus B4 infected in human HeLa cells assessed as protection from virus-induced cytopathogenicity after 2 days by MTT assay; format: functional, organism-based; conditions: Enterovirus B, 48 h
[33] = tested on: Influenza A virus; experiment: Antiviral activity against Influenza A virus H3N2 infected in MDCK cells assessed as protection from virus-induced cytopathogenicity after 6 to 7 days by MTT assay; format: functional, organism-based
[34] = Cytotoxicity against Feline herpesvirus infected cat CRFK cells by trypan blue exclusion method; format: cell-based, Felis catus; in short: as §2
[35] = tested on: Human immunodeficiency virus 2; experiment: Antiviral activity against HIV2 ROD infected in human MT4 cells assessed as protection from virus-induced cytopathogenicity after 5 days by MTT assay; format: functional, organism-based; conditions: Human immunodeficiency virus 2, ISOLATE ROD, MT4, 120 h; in short: as §7
[36] = tested on: Felid alphaherpesvirus 1; experiment: Antiviral activity against Feline herpesvirus infected in cat CRFK cells assessed as protection from virus-induced cytopathogenicity by MTT assay; format: functional, organism-based; conditions: Felid alphaherpesvirus 1, CRFK
[37] = tested on: Vero; experiment: Cytotoxicity against Sindbis virus infected african green monkey Vero cells by trypan blue exclusion method; format: cell-based; conditions: chlorocebus sabaeus, vero; in short: as §2
[38] = tested on: Respiratory syncytial virus; experiment: Antiviral activity against Respiratory syncytial virus infected in human HeLa cells assessed as protection from virus-induced cytopathogenicity after 4 days by MTT assay; format: functional, organism-based; conditions: 96 h
[39] = tested on: Influenza B virus; experiment: Antiviral activity against Influenza B virus infected in MDCK cells assessed as protection from virus-induced cytopathogenicity after 6 to 7 days by MTT assay; format: functional, organism-based
[40] = tested on: Streptococcus viridans; experiment: Antibacterial activity against Streptococcus viridans after 24 hrs by broth microdilution method; format: functional; conditions: Streptococcus viridans, 24 h; read-out: MIC; in short: as §3
[41] = tested on: Escherichia coli; experiment: Antibacterial activity against Escherichia coli after 24 hrs by broth microdilution method; format: functional; conditions: Escherichia coli, 24 h; read-out: MIC; in short: as §3
[42] = tested on: Klebsiella pneumoniae; experiment: Antibacterial activity against Klebsiella pneumoniae after 24 hrs by broth microdilution method; format: functional; conditions: Klebsiella pneumoniae, 24 h; read-out: MIC; in short: as §3
[43] = as §1; format: cell-based; conditions: human, HEL cells infected with herpes simplex virus 2 G; in short: as §2
[44] = as §4; format: cell-based; conditions: human, HEL cells infected with vaccinia virus; in short: as §2
[45] = as §6; format: cell-based; conditions: human, HEL cells infected with herpes simplex virus 1 KOS; in short: as §2
[46] = as §8; format: cell-based; conditions: human, HEL cells infected with VSV; in short: as §2

COc1cc(/C=C/C(=O)C(CCOC(=O)CCC(NC(=O)c2ccc(NCc3cnc4nc(N)[nH]c(=O)c4n3)cc2)C(=O)O)C(=O)/C=C/c2ccc(O)c(OC)c2)ccc1O (configuration not stated)
EC50 [1]: > 11 nM
CC50 [2]: > 11 nM
EC50 [3]: > 11 nM
EC50 [4]: > 11 nM
EC50 [5]: > 11 nM
CC50 [6]: > 11 nM
CC50 [7]: > 11 nM
EC50 [8]: > 11 nM
MIC [9]: 0.09 µM (≈ 0.0752 µg/mL)
CC50 [10]: > 11 nM
CC50 [11]: > 11 nM
CC50 ([12]; crfk): > 11 nM
EC50 [13]: > 11 nM
CC50 [14]: > 11 nM
CC50 [15]: > 11 nM
EC50 [16]: > 11 nM
CC50 [17]: > 63 nM
EC50 [18]: > 11 nM
CC50 [19]: > 11 nM
CC50 [20]: > 11 nM
EC50 [21]: > 11 nM
EC50 [22]: > 11 nM
IC50 [23]: 63 nM
CC50 [24]: > 11 nM
EC50 [25]: > 11 nM
CC50 [26]: > 11 nM
CC50 [27]: > 65 nM
CC50 [28]: > 11 nM
CC50 [29]: > 11 nM
EC50 [30]: > 11 nM
CC50 [31]: > 11 nM
EC50 [32]: > 11 nM
EC50 [33]: > 11 nM
CC50 ([34]; crfk): > 11 nM
IC50 [35]: 65 nM
EC50 [36]: > 11 nM
CC50 [37]: > 11 nM
EC50 [38]: > 11 nM
EC50 [39]: > 11 nM

COc1cc(/C=C/C(=O)CC(=O)/C=C/c2ccc(OC(=O)CCC(NC(=O)c3ccc(NCc4cnc5nc(N)[nH]c(=O)c5n4)cc3)C(=O)O)c(OC)c2)ccc1OC(=O)CCC(NC(=O)c1ccc(NCc2cnc3nc(N)[nH]c(=O)c3n2)cc1)C(=O)O (configuration not stated)
EC50 [1]: > 82 nM
CC50 [2]: > 82 nM
EC50 [3]: > 82 nM
EC50 [4]: > 82 nM
EC50 [5]: > 82 nM
CC50 [7]: > 82 nM
EC50 [8]: > 82 nM
MIC [9]: 0.54 µM (≈ 0.656 µg/mL)
CC50 [10]: > 82 nM
CC50 [11]: > 82 nM
EC50 [13]: > 82 nM
CC50 [14]: > 82 nM
MIC [40]: 0.27 µM (≈ 0.328 µg/mL)
CC50 [15]: > 82 nM
EC50 [16]: > 82 nM
CC50 [17]: > 36 nM
EC50 [18]: > 82 nM
CC50 [20]: > 82 nM
EC50 [21]: > 30 nM
EC50 [22]: > 82 nM
MIC [41]: 0.27 µM (≈ 0.328 µg/mL)
IC50 [23]: 36 nM
CC50 [24]: > 82 nM
EC50 [25]: > 82 nM
MIC [42]: 0.27 µM (≈ 0.328 µg/mL)
CC50 [26]: 82 nM
CC50 [27]: > 46 nM
CC50 [28]: > 82 nM
CC50 [29]: > 82 nM
EC50 [30]: > 82 nM
CC50 [31]: > 82 nM
EC50 [32]: > 82 nM
EC50 [33]: > 82 nM
CC50 ([34]; crfk): 11 nM
IC50 [35]: 46 nM
EC50 [36]: > 30 nM
CC50 [37]: > 82 nM
EC50 [38]: > 82 nM
EC50 [39]: > 82 nM

Nc1nc2c(ncn2COC(CO)CO)c(=O)[nH]1 [GANCICLOVIR]
CC50 [43]: > 100000 nM
CC50 [44]: > 100000 nM
CC50 ([12]; CRFK cells infected with feline coronavirus): > 100000 nM
EC50 [18]: > 100000 nM
CC50 [45]: > 100000 nM
EC50 [21]: > 100000 nM
CC50 [46]: > 100000 nM
CC50 ([34]; CRFK cells infected with feline herpesvirus): > 100000 nM
EC50 [36]: 2600 nM
